Data as given in publication PMC5982514 (Biochemistry, 2018).

Experiments:
Type in all cases: biochemical
[1] = test system: BTK, SYK, ABL, SRC, ALK, EGFR and FLT3; assay: Kinetic analysis across seven PTKs; conditions: for substrate activity for all kinases tested: panel screen and seven PTKs
Procedure, shortened: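 Kinetics on seven kinases. Final enzyme: 0.3 ng/μL ABL/BTK/SRC/SYK, 1.5 ng/μL FLT3, 2.7 ng/μL ALK/EGFR. Lys-modified peptides at 1–150 μM with 50 μM [γ-33P]ATP, 30 °C; spotted on P81 at 10/20/30 min. Michaelis–Menten fit, or kcat/Km from linear slope (≤75 μM); three runs (FLT3 two).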

Abl = Abl (Homo sapiens, UniProt P00519); assay: Michaelis-Menten kinetic analysis, Abl; conditions: for catalytic parameters compared with consensus peptides: consensus peptides of ref [15]
Src (GST fusion) = Src (GST fusion) (Homo sapiens, UniProt P12931); assay: Michaelis-Menten kinetic analysis, Src; conditions: consensus peptides of ref [15]
Procedure, shortened: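 GST-SRC from HEK293T, glutathione-Sepharose purified, 0.3 ng/μL final. Peptides with C-terminal Gly→Lys at 1–150 μM, in HEPES pH 7.5/NaCl/MgCl2/DTT/Tween 20 with 50 μM [γ-33P]ATP at 30 °C. Aliquots at 10, 20 and 30 min spotted on P81, H3PO4-washed, phosphorimaged. Initial rates fit to Michaelis–Menten, or kcat/Km from linear slope (≤75 μM); mean ± SEM of three experiments.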

BTK (GST fusion) = BTK (GST fusion) (Homo sapiens, UniProt Q06187); assay: Michaelis-Menten kinetic analysis, BTK
Procedure, shortened: (§1)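 GST-fused kinases were expressed in HEK293T and purified on glutathione Sepharose, then used at 0.3 ng/μL. Peptides (Lys-substituted C-termini) were titrated from 1 to 150 μM with 50 μM [γ-33P]ATP (0.025 μCi/μL) in HEPES pH 7.5/NaCl/MgCl2/DTT/Tween 20 buffer at 30 °C. Aliquots at 10–30 min went onto P81 paper for phosphorimaging. kcat/Km came from a Michaelis–Menten fit or the linear slope (≤75 μM). Three experiments.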

FLT3 (GST-FLT3^564–993) = target: T1, FLT3 (GST-FLT3^564–993) (Homo sapiens, UniProt P36888); assay: Michaelis-Menten kinetic analysis, FLT3; conditions: kcat/Km of peptide 2 over peptide 5, mean±sem, two experiments
T1 sequence (P36888 564-993): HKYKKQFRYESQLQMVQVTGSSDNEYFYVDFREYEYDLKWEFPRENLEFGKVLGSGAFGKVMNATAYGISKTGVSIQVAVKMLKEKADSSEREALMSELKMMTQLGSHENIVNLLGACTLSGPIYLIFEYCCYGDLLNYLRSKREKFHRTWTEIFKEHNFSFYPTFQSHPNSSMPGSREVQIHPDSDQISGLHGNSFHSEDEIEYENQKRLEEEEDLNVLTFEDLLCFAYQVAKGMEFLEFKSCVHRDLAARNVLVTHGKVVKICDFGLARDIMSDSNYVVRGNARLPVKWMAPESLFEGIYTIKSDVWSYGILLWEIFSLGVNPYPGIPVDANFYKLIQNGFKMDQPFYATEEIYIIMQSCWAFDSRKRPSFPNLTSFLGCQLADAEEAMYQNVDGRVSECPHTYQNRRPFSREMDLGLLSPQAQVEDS
Procedure, shortened: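 GST-FLT3 (residues 564–993) was expressed in HEK293T, glutathione-purified and used at 1.5 ng/μL. Peptides at 1–150 μM were reacted with 50 μM [γ-33P]ATP (0.025 μCi/μL) in 50 mM HEPES pH 7.5, 10 mM MgCl2, 1 mM DTT at 30 °C. Timepoints at 10, 20 and 30 min were spotted on P81 paper and phosphorimaged. Initial rates were fitted to Michaelis–Menten, or kcat/Km was derived from the slope up to 75 μM. Two experiments.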

EGFR (His6-EGFR^672–998) = EGFR (His6-EGFR^672–998) (Homo sapiens, UniProt P00533); assay: Michaelis-Menten kinetic analysis, EGFR
Procedure, shortened: (§2)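 His6-tagged intracellular kinase domains were expressed and purified from Sf9 cells and used at 2.7 ng/μL final. Peptides were varied over 1–150 μM with 50 μM [γ-33P]ATP (0.025 μCi/μL) in pH 7.5 HEPES buffer containing 10 mM MgCl2 at 30 °C. Aliquots taken at 10, 20 and 30 min were captured on P81 paper, washed in 75 mM H3PO4 and phosphorimaged. Rates were fitted to Michaelis–Menten, or kcat/Km was taken from the linear slope (≤75 μM). Three experiments.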

Syk (GST fusion) = Syk (GST fusion) (Homo sapiens, UniProt P43405); assay: Michaelis-Menten kinetic analysis, Syk; conditions: kcat/Km of peptide 2 over peptide 5, mean±sem, three experiments
Procedure, shortened: as §1

ALK (His6-ALK^1090–1416) = ALK (His6-ALK^1090–1416) (Homo sapiens, UniProt Q9UM73); assay: Michaelis-Menten kinetic analysis, ALK; conditions: kcat/Km of peptide 2 over peptide 5, mean±sem, three experiments
Procedure, shortened: as §2

[2] = kcat/Km of peptide 2 over peptide 5, mean±sem, three experiments

Abl, sequence (P00519 whole entry, the tested form may be a part): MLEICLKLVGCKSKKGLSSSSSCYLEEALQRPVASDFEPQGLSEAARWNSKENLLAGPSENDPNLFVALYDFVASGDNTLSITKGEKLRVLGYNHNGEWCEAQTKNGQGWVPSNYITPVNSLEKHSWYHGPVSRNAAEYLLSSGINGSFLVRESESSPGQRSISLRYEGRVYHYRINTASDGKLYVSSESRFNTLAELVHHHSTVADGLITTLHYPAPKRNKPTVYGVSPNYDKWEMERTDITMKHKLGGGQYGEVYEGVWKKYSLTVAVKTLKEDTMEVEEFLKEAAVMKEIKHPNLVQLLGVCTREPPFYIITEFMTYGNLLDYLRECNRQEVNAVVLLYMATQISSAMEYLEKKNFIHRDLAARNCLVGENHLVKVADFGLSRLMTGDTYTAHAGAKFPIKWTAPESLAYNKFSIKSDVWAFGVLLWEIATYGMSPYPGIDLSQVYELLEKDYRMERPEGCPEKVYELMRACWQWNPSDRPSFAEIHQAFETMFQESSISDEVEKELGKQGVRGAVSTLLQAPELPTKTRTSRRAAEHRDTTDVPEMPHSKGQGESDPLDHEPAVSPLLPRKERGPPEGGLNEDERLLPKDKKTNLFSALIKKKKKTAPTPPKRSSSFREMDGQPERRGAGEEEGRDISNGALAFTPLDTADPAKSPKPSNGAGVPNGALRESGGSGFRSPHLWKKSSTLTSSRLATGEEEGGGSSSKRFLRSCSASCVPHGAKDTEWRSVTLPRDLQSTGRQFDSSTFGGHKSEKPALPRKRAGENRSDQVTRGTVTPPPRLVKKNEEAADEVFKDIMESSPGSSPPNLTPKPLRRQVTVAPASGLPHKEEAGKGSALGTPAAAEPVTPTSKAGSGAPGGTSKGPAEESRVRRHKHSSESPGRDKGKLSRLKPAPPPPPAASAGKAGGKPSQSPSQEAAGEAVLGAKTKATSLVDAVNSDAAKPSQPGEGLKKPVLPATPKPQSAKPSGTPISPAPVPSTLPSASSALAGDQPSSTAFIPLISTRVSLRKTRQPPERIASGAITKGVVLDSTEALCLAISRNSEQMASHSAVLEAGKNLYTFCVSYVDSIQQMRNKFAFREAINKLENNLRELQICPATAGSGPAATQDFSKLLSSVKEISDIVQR
BTK (GST fusion), sequence (Q06187 whole entry, the tested form may be a part): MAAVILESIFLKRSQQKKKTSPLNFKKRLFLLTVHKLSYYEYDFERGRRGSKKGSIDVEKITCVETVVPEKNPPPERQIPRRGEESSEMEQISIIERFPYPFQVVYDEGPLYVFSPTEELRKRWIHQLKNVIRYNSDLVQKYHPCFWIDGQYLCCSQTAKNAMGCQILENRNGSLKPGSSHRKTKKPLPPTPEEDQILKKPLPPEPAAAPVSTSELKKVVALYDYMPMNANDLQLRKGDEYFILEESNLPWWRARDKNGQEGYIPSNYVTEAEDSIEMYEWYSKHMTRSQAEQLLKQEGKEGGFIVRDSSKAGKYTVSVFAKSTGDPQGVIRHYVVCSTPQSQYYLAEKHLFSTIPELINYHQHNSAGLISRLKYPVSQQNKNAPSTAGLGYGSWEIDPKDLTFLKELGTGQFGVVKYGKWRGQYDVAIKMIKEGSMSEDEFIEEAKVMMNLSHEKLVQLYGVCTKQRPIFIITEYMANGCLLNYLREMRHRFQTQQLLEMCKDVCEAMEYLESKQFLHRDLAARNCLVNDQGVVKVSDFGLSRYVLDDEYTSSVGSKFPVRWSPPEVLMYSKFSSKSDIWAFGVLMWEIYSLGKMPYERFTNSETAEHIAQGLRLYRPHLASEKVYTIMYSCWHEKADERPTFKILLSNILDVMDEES
ALK (His6-ALK^1090–1416), sequence (Q9UM73 1090-1416): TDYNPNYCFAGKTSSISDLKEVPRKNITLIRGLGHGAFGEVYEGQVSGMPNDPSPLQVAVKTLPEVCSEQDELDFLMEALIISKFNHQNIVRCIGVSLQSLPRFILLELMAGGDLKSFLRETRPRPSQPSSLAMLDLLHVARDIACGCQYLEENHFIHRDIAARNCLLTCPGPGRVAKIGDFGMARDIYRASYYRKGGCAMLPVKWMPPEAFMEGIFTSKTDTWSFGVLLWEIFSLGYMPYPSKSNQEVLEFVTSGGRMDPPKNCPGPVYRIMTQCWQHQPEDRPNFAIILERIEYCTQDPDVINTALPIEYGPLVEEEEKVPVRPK

Sequence	preference of NRTKs ([1]; NRTKs among the kinases examined, peptide 5 vs peptide 2)	substrate activity for all kinases tested [1]	catalytic parameters compared with consensus peptides (Abl)	kinase preference between peptides 2 and 5 (Abl; specificity constant)	catalytic parameters compared with consensus peptides (Src (GST fusion))	kinase preference between peptides 2 and 5 (BTK (GST fusion); specificity constant)	2/5 kcat/Km ratio (FLT3 (GST-FLT3^564–993))	preference of RTKs ([1]; RTKs among the kinases examined, generally, peptide 2 vs peptide 5)	2/5 kcat/Km ratio (EGFR (His6-EGFR^672–998); [2])	kinase preference between peptides 2 and 5 (EGFR (His6-EGFR^672–998); specificity constant)	2/5 kcat/Km ratio (Syk (GST fusion))	2/5 kcat/Km ratio (Abl; [2])	2/5 kcat/Km ratio (ALK (His6-ALK^1090–1416))	2/5 kcat/Km ratio (BTK (GST fusion); [2])
DEAIYATVA [Peptide 5]	the reverse preference was seen for NRTKs	successful substrates for all kinases tested	rivaled those determined with consensus peptides	more substantial preference	rivaled those determined with consensus peptides	more substantial preference	–	–	–	–	–	–	–	–
EDPIYVTLE [Peptide 2]	–	successful substrates for all kinases tested	rivaled those determined with consensus peptides	–	rivaled those determined with consensus peptides	–	1.43 ± 0.07	generally preferred over peptide 5 for RTKs	5.8 ± 0.2	more substantial preference	1.8 ± 0.2	0.13 ± 0.01	1.23 ± 0.02	0.31 ± 0.01
